Experimental data of several laboratories.
Target: Ephrin type-B receptor 4 (EPHB4, Homo sapiens, UniProt P54760)
Residues used in one study (P54760 16-987): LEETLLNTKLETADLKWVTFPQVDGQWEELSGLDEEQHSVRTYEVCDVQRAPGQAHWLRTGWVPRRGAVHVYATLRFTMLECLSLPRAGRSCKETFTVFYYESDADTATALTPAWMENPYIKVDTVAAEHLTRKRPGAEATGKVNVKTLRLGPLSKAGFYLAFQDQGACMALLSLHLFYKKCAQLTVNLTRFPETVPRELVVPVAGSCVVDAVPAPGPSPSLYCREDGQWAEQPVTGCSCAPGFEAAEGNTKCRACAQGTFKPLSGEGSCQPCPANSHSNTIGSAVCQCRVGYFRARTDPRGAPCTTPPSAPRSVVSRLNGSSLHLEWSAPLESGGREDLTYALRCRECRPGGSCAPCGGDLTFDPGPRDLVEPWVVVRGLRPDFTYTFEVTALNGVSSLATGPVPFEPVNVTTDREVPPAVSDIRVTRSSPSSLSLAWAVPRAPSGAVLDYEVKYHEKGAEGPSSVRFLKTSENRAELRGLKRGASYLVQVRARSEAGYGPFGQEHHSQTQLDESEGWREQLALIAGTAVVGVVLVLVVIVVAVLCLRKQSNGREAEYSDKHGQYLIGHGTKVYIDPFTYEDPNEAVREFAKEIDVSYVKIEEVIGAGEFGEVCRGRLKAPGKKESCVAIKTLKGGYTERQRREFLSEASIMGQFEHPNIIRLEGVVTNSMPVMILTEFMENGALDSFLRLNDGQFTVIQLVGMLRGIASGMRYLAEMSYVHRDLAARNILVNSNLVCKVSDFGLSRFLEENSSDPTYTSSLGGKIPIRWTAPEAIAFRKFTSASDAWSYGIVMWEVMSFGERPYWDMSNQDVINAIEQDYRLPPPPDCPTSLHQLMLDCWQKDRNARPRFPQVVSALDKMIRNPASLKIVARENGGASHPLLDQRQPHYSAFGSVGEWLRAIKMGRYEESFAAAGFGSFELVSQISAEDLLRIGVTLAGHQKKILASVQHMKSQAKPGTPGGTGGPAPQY

c1ccc(CNc2nc(N3CCOc4ccccc43)nc3c2CCCC3)cc1
inhibition (target engagement in cells; inhibitor; chemoproteomics; 20 mM): -4%

Cc1[nH]c(/C=C2\C(=O)Nc3ccc(F)cc32)c(C)c1C(=O)N[C@H]1CCN(C(=O)N(C)C)C1
remaining activity (enzyme activity; inhibitor; 1 µM): 101%

COc1cc(Cl)c(C(=O)N[C@@H](CN[C@H]2CC[C@@H](N)CC2)Cc2ccc(C#N)cc2)cc1-c1ccc(CN[C@H](C)c2ccc(C)cc2)o1
remaining activity (enzyme activity; inhibitor; 1 µM): 91%

COc1cc(Nc2cnc(C#N)c(O[C@H](C)CN(C)C)n2)ncc1-c1cnn(C)c1
remaining activity (enzyme activity; inhibitor; radiometric; 10 µM): 88%

C[C@@H](c1cccc(C#N)c1)n1cc(Cl)cc(C(N)=O)c1=N
remaining binding (cell-free assay; competition with immobilised ligand; 1 µM): 96%

CC(C)(C)c1nc(-c2cccc(NS(=O)(=O)c3c(F)cccc3F)c2F)c(-c2ccnc(N)n2)s1
remaining activity (enzyme activity; inhibitor; radiometric; 1 µM): 97%

CNC(=O)c1cc2c(Oc3ccc(NC(=O)C4(C(=O)Nc5ccc(F)cc5)CC4)cc3)ccnc2cc1OC
inhibition (enzyme activity; inhibitor; radiometric; 1 µM): 83%

Nc1ncnc2occ(-c3ccc(NC(=O)Nc4cc(C(F)(F)F)ccc4F)cc3)c12
remaining signal (cell-free assay; 20 µM): 0%

CC(C)(O)[C@H]1CC[C@H](Nc2ccc3ncc(-c4cccc(C(F)(F)F)c4)n3n2)CC1
remaining activity (enzyme activity; inhibitor; 1 µM): 78.2%

CCCS(=O)(=O)Nc1ccc(F)c(C(=O)c2c[nH]c3ncc(-c4ccc(Cl)cc4)cc23)c1F
inhibition (enzyme activity; inhibitor; 1 µM): < 20%

CCOc1cc(-c2nncn2C)ccc1Nc1ncc2cc(C)nc(NCC(C)(C)C)c2n1
inhibition (enzyme activity; inhibitor; FRET; 1 µM): < 15%

CNCc1ccc(-c2cc(-c3nc(-c4ccc(S(=O)(=O)C(C)C)cc4)cnc3N)on2)cc1
inhibition (enzyme activity; inhibitor; 0.4 µM): 0%

c1ccc(N2CCN(Cc3nc4ccccc4[nH]3)CC2)nc1
remaining binding (cell-free assay; competition with immobilised ligand; 1 µM): 100%

COc1cc2c(Nc3ccc(Br)cc3F)ncnc2cc1OCC1CCN(C)CC1
remaining signal (cell-free assay; 0.5 µM): 13%

CO[C@H]1CC[C@H](CNc2ccc(S(=O)(=O)NC(=O)c3ccc(N4CCN(CC5=C(c6ccc(Cl)cc6)CC(C)(C)CC5)CC4)cc3Oc3cnc4[nH]ccc4c3)cc2[N+](=O)[O-])CC1
remaining binding (cell-free assay; competition with immobilised ligand; 1 µM): 100%

C[S+]([O-])c1ccc(-c2nc(-c3ccncc3)c(-c3ccc(F)cc3)[nH]2)cc1 (centres unmarked)
remaining signal (cell-free assay; 0.5 µM): 91.1%

N#Cc1ccc(Nc2ccc3[nH]c(=O)[nH]c3c2)c(Cl)c1
remaining binding (cell-free assay; competition with immobilised ligand; 1 µM): 98%

CCCOc1ccc(OC)c(F)c1C(=O)c1ccc(C(=O)N[C@@H]2CNC[C@H]2NC(=O)c2ccc3[nH]ncc3c2)cc1
remaining activity (enzyme activity; inhibitor; 10 µM): 79%

COc1cc2ncnc(Nc3ccc(Oc4ccccc4)cc3C)c2cc1OC
inhibition (enzyme activity; inhibitor; 1 µM): 21%

Cc1cc(NC(=O)c2cccc(S(F)(F)(F)(F)F)c2)cc(-n2ccn3nc(-c4cccnc4)cc23)c1
remaining binding (cell-free assay; competition with immobilised ligand; 1 µM): 100%

Cc1ccc(C(=O)Nc2ccc(CN3CCN(C)CC3)c(C(F)(F)F)c2)cc1C#Cc1cnc2cccnn12
remaining signal (cell-free assay; 23.5 nM): 92%

COc1cccc2c(NCc3ccccc3)nc(-n3c(N)nc4ccccc43)nc12
inhibition (target engagement in cells; inhibitor; chemoproteomics; 20 mM): -8.8%

CC(=O)Nc1c(C(C)=O)c(=O)n(C)c2nc(-c3ccc(Cl)cc3Cl)c(-c3ccc(Cl)cc3)cc12
remaining binding (cell-free assay; competition with immobilised ligand; 1 µM): 100%

Cc1sc(C(=O)NC2COC2)cc1-n1cc(NC(=O)Nc2c(F)cccc2Cl)cn1
remaining activity (enzyme activity; inhibitor; 10 µM): 93.7%

Oc1cccc(-c2nc(N3CCOCC3)c3oc4ncccc4c3n2)c1
remaining activity (enzyme activity; inhibitor; 10 µM): 86%

CC1=C(C#N)[C@@H](c2ccc3[nH]nc(C)c3c2)C(C#N)=C(c2ccc(Cl)cc2)N1
remaining binding (cell-free assay; competition with immobilised ligand; 1 µM): 100%

COc1ccc(COc2ccc(Cc3cnc(N)nc3N)cc2OC)cc1
remaining signal (cell-free assay; 0.5 µM): 90.5%

Cc1c[nH]c2nccc(Oc3c(F)cc(Nc4cc(Cl)nc(N)n4)cc3F)c12
remaining binding (cell-free assay; competition with immobilised ligand; 0.1 µM): 100%

O=C1Nc2ccc(Cl)cc2C1=Cc1cc(Cl)c(O)c(Cl)c1
remaining signal (cell-free assay; 0.5 µM): 100%
